Assay results published in ChEMBL document CHEMBL3351892, “Synthesis and structure-activity relationship of non-peptidic antagonists of neuropilin-1 receptor” (Bioorg Med Chem Lett, 2014).
pIC50: −log10 of the molar value.

Assays:
MDA-MB-231 [1] = assay: Cytotoxicity against human MDA-MB-231 after 48 hrs by WST1 assay; assay type: functional, cell-based; conditions: MDA-MB-231, 48 h
In short: (§1)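 WST-1 viability: HUVEC seeded 3 × 10^3, MDA-MB-231 5 × 10^3 cells/well; compounds added one day after seeding at varied concentrations (up to 10 µM); after 48 h medium removed, WST-1 added, 1–2 h at 37 °C, OD 490 nm. Mean of three independent experiments, triplicate per concentration; IC50 from sigmoid dose–response fit.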

MDA-MB-231 [2] = assay: Inhibition of cell proliferation of human MDA-MB-231 after 72 hrs by crystal violet adhesion based colorimetric assay; assay type: functional; conditions: MDA-MB-231, 72 h
In short: (§2)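 Crystal violet adhesion: HUVEC 3 × 10^3, MDA-MB-231 5 × 10^3 cells/well, treated 72 h at varied concentrations (up to 10 µM); fixed 4% paraformaldehyde 15 min, PBS pH 7.4 wash, 0.04% crystal violet 30 min, solubilized 2% Triton X-100, OD 595 nm. Mean of three independent experiments in triplicate; IC50 from sigmoid dose–response curve.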

HUVEC [3] = assay: Cytotoxicity against HUVEC after 48 hrs by WST1 assay; assay type: functional, cell-based; conditions: Homo sapiens; in short: as §1
HUVEC [4] = assay: Inhibition of cell proliferation of HUVEC after 72 hrs by crystal violet adhesion based colorimetric assay; assay type: functional; conditions: Homo sapiens; in short: as §2
[5] = target: Neuropilin-1 (Homo sapiens) (UniProt O14786); assay: Inhibition of biotinylated VEGFA165 binding to NRP1 (unknown origin) at 10 uM by chemiluminescent assay
Neuropilin-1 (Homo sapiens), sequence (O14786 whole entry): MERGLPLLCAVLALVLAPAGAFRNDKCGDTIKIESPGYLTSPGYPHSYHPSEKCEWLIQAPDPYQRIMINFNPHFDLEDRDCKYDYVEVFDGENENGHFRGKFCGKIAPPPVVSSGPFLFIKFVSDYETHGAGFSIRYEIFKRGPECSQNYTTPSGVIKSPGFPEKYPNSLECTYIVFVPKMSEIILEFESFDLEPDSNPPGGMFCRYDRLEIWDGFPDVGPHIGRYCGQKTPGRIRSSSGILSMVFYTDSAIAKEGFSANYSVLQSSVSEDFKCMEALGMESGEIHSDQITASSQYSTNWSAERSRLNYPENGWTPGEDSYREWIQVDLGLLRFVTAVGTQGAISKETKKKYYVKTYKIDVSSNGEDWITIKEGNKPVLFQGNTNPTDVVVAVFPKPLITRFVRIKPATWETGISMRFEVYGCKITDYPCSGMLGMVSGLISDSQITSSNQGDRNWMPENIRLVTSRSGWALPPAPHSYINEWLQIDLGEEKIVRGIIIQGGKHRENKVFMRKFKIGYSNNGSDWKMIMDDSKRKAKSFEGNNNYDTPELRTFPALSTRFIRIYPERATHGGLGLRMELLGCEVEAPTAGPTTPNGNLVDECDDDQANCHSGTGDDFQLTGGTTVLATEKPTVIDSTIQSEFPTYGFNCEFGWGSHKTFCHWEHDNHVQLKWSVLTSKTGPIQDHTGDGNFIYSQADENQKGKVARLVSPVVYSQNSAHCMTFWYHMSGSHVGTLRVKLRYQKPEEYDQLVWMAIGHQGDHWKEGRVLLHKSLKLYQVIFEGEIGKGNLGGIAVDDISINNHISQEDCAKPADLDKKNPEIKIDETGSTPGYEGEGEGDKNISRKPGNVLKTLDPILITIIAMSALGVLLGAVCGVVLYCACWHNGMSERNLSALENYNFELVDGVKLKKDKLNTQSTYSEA
In short: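 NRP-1 coated overnight at 0.2 µg/mL in PBS, 4 °C; washed PBS/0.5% Tween 20, blocked 0.5% BSA 2 h 37 °C. Compound preincubated 1 h at 37 °C, then biotinylated VEGF-A165 with 4 µg/mL heparin 2 h at 37 °C; chemiluminescent read-out; percent displacement of bound tracer at 10 µM.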

Row | Compound | pIC50 (MDA-MB-231 [1]) | pIC50 (MDA-MB-231 [2]) | pIC50 (HUVEC [3]) | pIC50 (HUVEC [4]) | inhibition [5] [%]
1 | Cc1ccc(-c2nc3ccccc3[nH]2)cc1NC(=S)NC(=O)c1ccc2c(c1)OCO2 | 5.22 | 5.22 | 5.82 | 6.12 | 
2 | CCOc1ccc(C(=O)NC(=S)Nc2cccc(-c3nc4ccccc4[nH]3)c2)cc1OCC |  |  | 5.10 | 5.10 | 14
3 | Cc1ccc(-c2nc3ccccc3[nH]2)cc1NC(=S)NCc1ccc2c(c1)OCO2 | < 5.00 | < 5.00 | < 5.00 | < 5.00 | 
4 | CCOc1ccc(C(=O)NC(=S)Nc2cc(-c3nc4ccccc4[nH]3)ccc2C)cc1OCC |  |  |  | 5.22 | 32
5 | S=C(NCc1ccc2c(c1)OCO2)Nc1cccc(-c2nc3ccccc3[nH]2)c1 | < 5.00 | < 5.00 | < 5.00 | < 5.00 | 
6 | O=C(NC(=S)Nc1cccc(-c2nc3ccccc3[nH]2)c1)c1ccc2c(c1)OCO2 | 5.22 | 5.22 | 6.52 | 6.52 | 46
7 | COc1ccc(C(=O)NC(=O)Nc2cccc(-c3nc4ccccc4[nH]3)c2)cc1OC |  |  | 5.10 | 5.10 | 
8 | O=C(NC(=S)Nc1cccc(-c2nc3ccccc3[nH]2)c1)c1ccccc1 | < 5.00 | < 5.00 | < 5.00 | < 5.00 | 
9 | N#Cc1ccc2[nH]c(-c3cccc(NC(=S)NC(=O)c4ccc5c(c4)OCCO5)c3)nc2c1 | < 5.00 |  | 6.00 |  | 0
10 | Cc1ccc(-c2nc3ccccc3[nH]2)cc1NC(=S)NC(=O)c1ccc2c(c1)OCCO2 | 6.28 | 6.30 | 6.62 | 6.82 | 34
11 | Cc1ccc(-c2nc3cc(F)ccc3[nH]2)cc1NC(=S)NC(=O)c1ccc2c(c1)OCO2 |  |  | < 5.00 | < 5.00 | 
12 | O=C(NC(=S)Nc1cccc(-c2nc3ccccc3[nH]2)c1)c1ccc2c(c1)OCCO2 | 6.40 | 6.30 | 7.30 | > 7.00 | 38
13 | COc1ccc(C(=O)NC(=S)Nc2cccc(-c3nc4ccccc4[nH]3)c2)cc1OC | < 5.00 | 5.00 | 5.22 | 5.30 | 
14 | Cc1ccc(-c2nc3ccccc3s2)cc1NC(=S)NC(=O)c1ccc2c(c1)OCO2 | < 5.00 | < 5.00 | 5.30 | 5.30 | 
15 | O=C(NC(=S)Nc1cccc(-c2nc3ccccc3s2)c1)c1ccc2c(c1)OCCO2 | < 5.00 | < 5.00 | 5.59 | 5.59 | 
16 | N#Cc1ccc2[nH]c(-c3cccc(NC(=S)NC(=O)c4ccc5c(c4)OCO5)c3)nc2c1 |  |  |  | 5.22 | 37
17 | Cc1ccc(-c2nc3ccccc3[nH]2)cc1NC(=S)NC(=O)c1ccccc1 | < 5.00 | < 5.00 | < 5.00 | < 5.00 | 
18 | O=C(NC(=S)Nc1cccc(-c2nc3ccccc3s2)c1)c1ccc2c(c1)OCO2 | 5.00 | 5.10 | 6.00 | 6.05 | 14
